INS promoter act – TRM-6 insulin promoter activation; TRM-6 cells, insulin promoter eGFP reporter, imaging; plate-scaled: unstimulated 0, stimulated control 100; activation, % at 2 µM; 130,000 tested, 0.81% active; AID 1296;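 active = activation at 2 µM above a set limit, confirmed on inspection of the cell images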;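 also: share of cells whose green reporter signal exceeds an intensity cutoff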
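System: human fetal islet-derived TRM-6 cells with tamoxifen-inducible insulin promoter–eGFP reporter; input: seeding density of 1,000 cells per well; buffer or medium: Low-glucose (5.5 mM) medium with tamoxifen; incubation: compound exposure 48 h, 37 °C; measured by: high-content imaging of fixed cells with Hoechst nuclear stain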
Large screens that a line does not name were inactive. Shown is part of a subset that was picked to be rich in hits.

CCc1nnc(NC(=O)CN2CCN(c3nc(-c4ccccc4)cs3)CC2)s1	none
O=C(Cc1ccccc1)NCC1CCCO1 (configuration not stated)	none
CCOC(=O)CC(=O)CSc1ncnc2c1cnn2-c1ccccc1	none
Cc1ccc(-c2nc3ccccc3c(=O)n2NC(=O)c2cccs2)cc1	none
CCOC(=O)C1CCN(C(=O)COc2ccc(Cl)cc2)CC1	none
CC1S/C(=C(\C#N)C(=O)NCc2ccco2)N(c2ccc(F)cc2)C1=O (configuration not stated)	none
CN(C)/C=C/C(=O)c1cnc(-c2ccccn2)s1	none
Cc1ccc(C(=O)COC(=O)c2c(C)cc(=O)oc2C)cc1[N+](=O)[O-]	none
NC1=NC(=O)C2(COC(c3ccncc3)OC2)S1 (configuration not stated)	none
C/C(CS(=O)(=O)c1ccccc1)=N\O	INS promoter act 229.4
Cc1ccc(/C(O)=C2\C(=O)C(=O)N(CCc3c[nH]c4ccccc34)C2c2cccnc2)cc1 (configuration not stated)	none
Cc1cccc(NC(=O)C2CCCN(C(=O)Nc3ccccc3)C2)c1C (configuration not stated)	none
CN(C(=S)Nc1ccccc1)c1ccccc1	none
COCc1nnc(N)s1	none
C=CCn1c(SCC(=O)NC(=O)c2cccc([N+](=O)[O-])c2)nnc1-c1ccccc1	none
CCOC(=O)CC1C(=O)NCCN1Cc1ccc(OC)c(OC)c1 (configuration not stated)	none
Cn1c(=O)c2c(nc(CN3CCN(CCO)CC3)n2Cc2cccc3ccccc23)n(C)c1=O	none
COC(=O)COc1ccc(-c2ccc(F)cc2)cc1C=O	INS promoter act 450
COC(=O)c1ccc(NS(=O)(=O)c2ccc(SC)cc2)cc1	INS promoter act 730.0
C/C(=N\OCC(=O)N/N=C/c1ccccc1)c1cccs1	none
CCOc1cccc(OCCOc2ccccc2[N+](=O)[O-])c1	none
CC(C)NC(=O)CCCc1c[nH]c2ccccc12	none
CCN(CC)S(=O)(=O)c1cccc(-c2n[nH]c(=S)n2/N=C/c2ccc(Br)cc2)c1	INS promoter act 438.5
S=C1NCCc2ccccc2C1c1ccccc1Cl (configuration not stated)	INS promoter act 469
Cc1occc1C(=O)Nc1cc(C(F)(F)F)ccc1Cl	none
COc1ccccc1CNC(=O)CSc1nnc2c(Cl)cc(C(F)(F)F)cn12	none
Cc1cc(C)cc(OCC(=O)Nc2nonc2NC(=O)COc2cc(C)cc(C)c2)c1	none
CCOC(=O)CS(=O)(=O)c1ccccc1	none
Cc1ccc(NC(=O)CSc2nnnn2-c2ccc3c(c2)OCO3)cc1C	none
COc1ccc(C(=O)N2CCC(c3ccccc3)CC2)c(OC)c1OC	none
CCOc1ccc(CC(=O)OCn2nnc3ccccc3c2=O)cc1	none
C/C(CCN1CCc2nc(-c3ccccc3)c(-c3ccccc3)cc2C1)=N\O[C@@H](C)c1cn([C@H](CO)Cc2ccccc2)nn1	none
Cc1ccc(-n2nnnc2-c2ccco2)cc1	none
Cc1ccc(-n2c(SCC(=O)Nc3cccc(S(N)(=O)=O)c3)nc3ccccc32)cc1	none
COC(=O)/C=C1/N/C(=N\c2nc(C)cc(C)n2)N(c2ccccc2)C1=O	none
Cn1nc(C(=O)NCc2cccs2)c2ccccc2c1=O	INS promoter act 76.0
CN(C)/C=C(\C#N)C(=O)N/N=C/c1ccccc1	none
CC(Sc1nc2ccccc2[nH]1)C(=O)Nc1ccccc1F (configuration not stated)	none
CCCn1c(SCC(=O)c2cc(C)ccc2C)n[nH]c1=O	INS promoter act 100.0
C=CCNC(=O)COc1cc(C)ccc1C	none
COC(=O)C(CCSC)NC(=O)c1cccc([N+](=O)[O-])c1 (configuration not stated)	none
Cc1ccc2nsnc2c1S(=O)(=O)NCc1ccc2c(c1)OCO2	none
Cc1nn(C)cc1C(C(=O)NC1CCCCC1)N(C(=O)Cc1cccs1)c1ccc(C(C)C)cc1 (configuration not stated)	INS promoter act 200.0
COc1ccc(OCC(=O)NCCc2c[nH]c3ccccc23)cc1	none
CCCCOC(=O)/C(=C\c1ccc([N+](=O)[O-])o1)NC(=O)c1ccccc1	none
Cn1c(Cn2c(=O)sc3ccccc32)nnc1SCC(=O)Nc1ccc2c(c1)OCO2	none
Cc1ccc(CC2CC(=O)N(c3nc4ccccc4n3C)C2=O)cc1 (configuration not stated)	none
CN1c2ccccc2N(C)C1c1ccc2c(c1)OCO2	none
CCOC(=O)C(C)Sc1ncnc2nc[nH]c12 (configuration not stated)	INS promoter act 513.3
CCOC(=O)c1ccc(NC(=S)Nc2ccccn2)cc1	none
COc1ccc(-c2nnc(SCC(=O)Nc3ccccc3OC)o2)cc1	none
Cc1ccc(C(C(=O)NC2CCCC2)N(Cc2ccco2)C(=O)CCC(=O)Nc2cc(C)on2)cc1 (configuration not stated)	INS promoter act 810
CCOc1cc(S(=O)(=O)NCc2ccc3c(c2)OCO3)c(C)cc1C	INS promoter act 140.9
COc1cccc(/C=N/NC(=O)C(=O)N/N=C/c2cccc(OC)c2OC)c1OC	none
CSc1ccc(S(=O)(=O)Nc2c(C)cccc2C)cc1	none
CCc1ccc(S(=O)(=O)/N=C2/C=C(Sc3ncn[nH]3)C(=O)c3ccccc32)cc1	none
Cc1nc2ccc([N+](=O)[O-])cc2s1	none
CCN(CC)c1nc2ccccc2nc1-n1nc(C)cc1C	none
O=C1OC(c2ccc(F)cc2)=C/C1=C\c1ccc([N+](=O)[O-])o1	none
O=S(=O)(NC1CCCC1)c1cccc(S(=O)(=O)N2CCC(n3nnc4ccccc43)CC2)c1	INS promoter act 157.1
Cc1cc(=O)n2[nH]c(C(=O)O)nc2n1	INS promoter act 76.7

Source: PubChem BioAssay (Columbia University Molecular Screening Center)
